For data set [1], the target named is T1, Muscarinic acetylcholine receptor M4 (Homo sapiens, UniProt P08173).
T1 sequence (P08173 whole entry): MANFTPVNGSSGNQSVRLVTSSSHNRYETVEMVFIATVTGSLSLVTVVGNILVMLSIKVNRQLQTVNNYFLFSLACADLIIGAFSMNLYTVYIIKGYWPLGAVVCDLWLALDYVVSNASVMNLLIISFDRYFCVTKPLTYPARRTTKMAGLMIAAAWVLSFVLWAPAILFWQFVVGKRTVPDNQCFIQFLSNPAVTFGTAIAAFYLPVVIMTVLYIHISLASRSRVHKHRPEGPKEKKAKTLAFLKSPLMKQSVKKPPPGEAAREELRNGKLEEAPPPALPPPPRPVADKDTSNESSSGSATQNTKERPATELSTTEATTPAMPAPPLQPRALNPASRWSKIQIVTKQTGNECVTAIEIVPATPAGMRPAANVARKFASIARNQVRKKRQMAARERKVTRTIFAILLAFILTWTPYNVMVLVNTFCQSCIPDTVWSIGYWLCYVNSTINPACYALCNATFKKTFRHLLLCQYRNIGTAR
Nature of the data set: Positive allosteric modulation of human M4 receptor expressed in CHO cells coexpressing Gqi5 assessed as increase in acetylcholine-induced calcium mobilization. Type of data set: functional, cell-based. The essentials: (§1)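 Calcium mobilization in CHO cells expressing hM4 with Gqi5. Compound added in presence of a fixed EC20 concentration of acetylcholine. Values are means of three independent experiments, each run in triplicate.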
(Calcium flux is commonly read through the fluorescence of an indicator in the cells.)

Data set [2] deals with T2, Muscarinic acetylcholine receptor M4 (Homo sapiens) (UniProt P08173).
T2 sequence (whole entry): T1 sequence (P08173 whole entry)
Nature of the data set: Positive allosteric modulation of human M4 receptor expressed in CHO cells coexpressing Gqi5 assessed as increase in acetylcholine-induced calcium mobilization relative to acetylcholine. Type of data set: functional, cell-based. The method in brief: as §1

In data set [3] the target is T3, Cytochrome P450 1A2 (Homo sapiens, UniProt P05177).
T3 sequence (P05177 whole entry): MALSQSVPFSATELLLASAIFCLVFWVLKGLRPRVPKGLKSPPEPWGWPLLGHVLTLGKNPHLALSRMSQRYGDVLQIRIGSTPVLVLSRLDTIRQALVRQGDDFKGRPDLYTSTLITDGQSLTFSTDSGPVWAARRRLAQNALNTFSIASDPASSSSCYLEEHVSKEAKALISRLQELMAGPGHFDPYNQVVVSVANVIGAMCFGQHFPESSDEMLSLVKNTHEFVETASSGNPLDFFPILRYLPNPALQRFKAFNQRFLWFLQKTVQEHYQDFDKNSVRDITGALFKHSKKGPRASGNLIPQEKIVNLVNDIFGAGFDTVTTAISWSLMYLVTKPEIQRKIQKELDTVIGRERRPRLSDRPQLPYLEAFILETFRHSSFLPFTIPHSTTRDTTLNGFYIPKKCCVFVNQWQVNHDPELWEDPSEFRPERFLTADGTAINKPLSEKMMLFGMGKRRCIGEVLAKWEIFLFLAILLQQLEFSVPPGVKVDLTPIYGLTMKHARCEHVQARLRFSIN
Nature of the data set: Inhibition of CYP1A2 (unknown origin). Type of data set: ADME.

In data set [4] the target is Cytochrome P450 2C9 (Homo sapiens, UniProt P11712). Nature of the data set: Inhibition of CYP2C9 (unknown origin). It is filed as ADME.
Data set [5] concerns the target Cytochrome P450 2D6 (Homo sapiens, UniProt P10635). Nature of the data set: Inhibition of CYP2D6 (unknown origin). Type of data set: ADME.
Data set [6] addresses Cytochrome P450 3A4 (Homo sapiens, UniProt P08684). Nature of the data set: Inhibition of CYP3A4 (unknown origin). It is filed as ADME.
In data set [7] the test system is Rattus norvegicus. Nature of the data set: Elimination half-life in Sprague-Dawley rat at 0.1 to 1 mg/kg, iv. It is filed as ADME, organism-based. To be noted: in vivo.
Data set [8] is described as follows: Brain to plasma permeability coefficient, Kp of the compound in Sprague-Dawley rat at 0.1 to 0.2 mg/kg, iv measured at 0.25 hrs post dose. It is filed as ADME, organism-based. The essentials:
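Sprague-Dawley rats were dosed IV at 0.1–0.2 mg/kg, with brain and plasma sampled at 0.25 hr. Brain:plasma Kp was calculated, with Kp,uu where unbound fractions were available.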

In data set [9] the test system is MDR1 (P-gp). Nature of the data set: Efflux ratio of permeability in MDCK2-MDR1 cells. It is filed as ADME, cell-based, Canis lupus familiaris. The following applies: dog, MDCK-MDR1.
Data set [10] can be described thus: Unbound plasma concentration in human. Type of data set: ADME, cell-free.
Data set [11] can be described thus: Unbound plasma concentration in rat. It is filed as ADME, cell-free.
Data set [12] is described as follows: Unbound brain concentration in rat. Type of data set: ADME, tissue-based.
Data set [13] relates to Rattus norvegicus. Nature of the data set: Volume of distribution at steady state […] in Sprague-Dawley rat at 0.1 to 1 mg/kg, iv. It is filed as ADME, organism-based. The following applies: in vivo. The method in brief: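 IV pharmacokinetics in Sprague-Dawley rats at 0.1–1.0 mg/kg. CLp, elimination t½ and Vss derived.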

Structures are written as SMILES.

Here are results for 11 compounds from ChEMBL document CHEMBL4028836, “Optimization of M4 positive allosteric modulators (PAMs): The discovery of VU0476406, a non-human primate in vivo tool compound for translational pharmacology” (Bioorg Med Chem Lett, 2017).

Sequence of Cytochrome P450 3A4 (P08684 whole entry): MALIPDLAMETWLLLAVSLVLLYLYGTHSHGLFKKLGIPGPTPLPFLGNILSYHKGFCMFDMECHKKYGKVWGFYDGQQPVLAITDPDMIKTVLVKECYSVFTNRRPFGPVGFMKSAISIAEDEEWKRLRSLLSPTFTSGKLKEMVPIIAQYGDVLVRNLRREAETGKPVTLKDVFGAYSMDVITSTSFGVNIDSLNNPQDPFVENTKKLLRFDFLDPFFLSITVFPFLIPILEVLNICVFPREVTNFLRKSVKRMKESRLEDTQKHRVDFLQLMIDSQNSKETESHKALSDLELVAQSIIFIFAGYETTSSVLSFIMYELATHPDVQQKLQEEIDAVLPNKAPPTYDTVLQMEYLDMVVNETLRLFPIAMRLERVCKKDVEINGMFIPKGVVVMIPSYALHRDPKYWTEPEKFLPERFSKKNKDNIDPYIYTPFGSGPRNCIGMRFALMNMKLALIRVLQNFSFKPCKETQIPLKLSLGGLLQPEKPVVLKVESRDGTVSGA
Sequence of Cytochrome P450 2C9 (P11712 whole entry): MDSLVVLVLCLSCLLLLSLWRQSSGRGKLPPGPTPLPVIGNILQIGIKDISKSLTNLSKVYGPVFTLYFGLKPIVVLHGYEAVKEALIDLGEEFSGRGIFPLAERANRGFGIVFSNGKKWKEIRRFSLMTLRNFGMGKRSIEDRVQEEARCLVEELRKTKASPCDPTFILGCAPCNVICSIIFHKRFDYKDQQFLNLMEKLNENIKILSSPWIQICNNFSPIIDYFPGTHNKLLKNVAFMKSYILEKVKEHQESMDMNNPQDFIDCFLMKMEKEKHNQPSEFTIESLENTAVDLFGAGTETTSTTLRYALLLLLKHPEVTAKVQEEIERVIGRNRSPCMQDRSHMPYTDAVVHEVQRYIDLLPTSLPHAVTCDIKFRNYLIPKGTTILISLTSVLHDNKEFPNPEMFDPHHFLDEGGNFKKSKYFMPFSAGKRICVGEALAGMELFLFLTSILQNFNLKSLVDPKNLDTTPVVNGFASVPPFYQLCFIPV
Sequence of Cytochrome P450 2D6 (P10635 whole entry): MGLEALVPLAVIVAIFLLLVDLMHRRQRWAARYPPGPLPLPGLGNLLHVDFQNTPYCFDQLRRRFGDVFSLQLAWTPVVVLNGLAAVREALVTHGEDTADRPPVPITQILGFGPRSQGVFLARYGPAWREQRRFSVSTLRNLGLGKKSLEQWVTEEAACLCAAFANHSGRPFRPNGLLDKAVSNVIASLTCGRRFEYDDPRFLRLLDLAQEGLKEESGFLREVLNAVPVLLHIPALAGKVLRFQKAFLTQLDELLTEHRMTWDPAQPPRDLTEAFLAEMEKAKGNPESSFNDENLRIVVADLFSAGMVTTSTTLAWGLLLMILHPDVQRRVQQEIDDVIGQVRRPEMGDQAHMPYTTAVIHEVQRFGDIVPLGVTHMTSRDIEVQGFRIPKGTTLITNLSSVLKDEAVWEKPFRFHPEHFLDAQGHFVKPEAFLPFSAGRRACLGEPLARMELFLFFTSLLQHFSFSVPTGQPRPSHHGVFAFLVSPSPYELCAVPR

As to `Cc1cc(-c2ccc(CNC(=O)c3sc4nnc(C)c(C)c4c3N)cc2)cnc1F`, the EC50 in data set [1] (read-out: EC50) was 994 nM. Further, the %max in [2] came out at 68%.
`Cc1nnc2sc(C(=O)NCc3ccc(-c4ccncc4)cc3)c(N)c2c1C`: in data set [1] (read-out: EC50), the EC50 amounted to 36 nM. Besides, the %max in data set [2] came to 83%. The half-inhibitory concentration (IC50) in data set [3] came to 9700 nM; in data set [4] it was 2300 nM; in data set [5], 1300 nM; in [6], 340 nM. The “beta t1/2” value in [7] was 1.5 h. In [8], this compound gave a Kp of 0.94. Moreover, in [9], the efflux ratio was found to be 1.1. Also, the fraction unbound in data set [10] stood at 0.013; in [11], 0.037; in data set [12] it was 0.042.
As to `Cc1nnc2sc(C(=O)NCc3ccc(-c4ccccn4)cc3)c(N)c2c1C`, the EC50 in data set [1] (read-out: EC50) is 232 nM; in data set [1] (read-out: pEC50 (converted)), 214 nM. The %max in data set [2] worked out at 75%.
For the compound `Cc1nnc2sc(C(=O)NCc3ccccc3Br)c(N)c2c1C`, the EC50 in [1] (read-out: EC50) was more than 10000 nM. The %max in data set [2] is 31%.
Taken in the same sequence, the figures for `Cc1nnc2sc(C(=O)NCc3ccccc3-c3ccccc3)c(N)c2c1C` were more than 10000 nM and 30%.
For the compound `Cc1ncc(-c2ccc(CNC(=O)c3sc4nnc(C)c(C)c4c3N)cc2)cn1`, the EC50 in data set [1] (read-out: EC50) is 230 nM; in [1] (read-out: pEC50 (converted)), 214 nM. Further, in [2], the %max came to 65%.
Consider `Cc1nnc2sc(C(=O)NCc3ccc(-c4ccnc(F)c4)cc3)c(N)c2c1C`, for which, in [1] (read-out: EC50), the EC50 is 58 nM. In data set [2], the %max was 92%. Moreover, the IC50 in [3] is 2500 nM; in data set [4] it was 25000 nM; in data set [5] it was more than 30000 nM; in data set [6], 24000 nM. The “beta t1/2” value in [7] stood at 1.7 h. Besides, the Vdss in data set [13] came to 0.5 L/kg. The same compound gave a Kp in data set [8] of 0.21. Besides, the fraction unbound in data set [10] turned out to be 0.029; in data set [11], 0.002.
On to `Cc1nnc2sc(C(=O)NCc3ccc(Br)cc3)c(N)c2c1C`, for which the figures for the EC50 in data set [1] (read-out: EC50) and in data set [1] (read-out: pEC50 (converted)) were 187 nM and 182 nM, respectively. Besides, in [2], the %max amounted to 82%.
In the same order, the values of `Cc1nnc2sc(C(=O)NCc3ccc(-c4ccccc4)cc3)c(N)c2c1C` are 319 nM, 295 nM and 49%.
Consider `Cc1nnc2sc(C(=O)NCc3ccc(-c4cncc(F)c4)cc3)c(N)c2c1C`, for which the EC50 in data set [1] (read-out: EC50) is 144 nM. For the same compound, the %max in data set [2] stood at 78%.
`Cc1nnc2sc(C(=O)NCc3ccc(-c4ccnnc4)cc3)c(N)c2c1C`: the EC50 in data set [1] (read-out: EC50) came to 56 nM. In addition, the %max in data set [2] was found to be 96%.

The IC50 is the midpoint of a concentration-inhibition curve. The low end stands for inhibition by little substance, the high end for a need for much substance. For orientation: Kp means the ratio of the level in a tissue or fluid to that in plasma or blood. Broadly, the efflux ratio is a quotient of directional permeabilities that is used to spot active efflux. In general, fraction unbound refers to the share of the substance not bound to proteins or other matrix. Read a low fraction unbound as extensive binding. As usually defined, the Vdss is the apparent volume that relates the amount in the body to the concentration in plasma or blood. Higher therefore signals extensive tissue distribution.
